Experimental data from ChEMBL document CHEMBL1155297, “Synthesis, antimicrobial and antioxidant activities of substituted pyrazoles, isoxazoles, pyrimidine and thioxopyrimidine derivatives” (2009).
Converted amounts (≈) assume the structure as drawn.

What was measured:
Type in all cases: functional
[1] = system: Staphylococcus aureus; assay: Antibacterial activity against Staphylococcus aureus NCIM 5021 at 100 ug/disk after 24 hrs by agar disk diffusion method; details: NCIM 5021, 24 h, read-out: IZ
How it was run: (§1)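 Agar disc diffusion on nutrient agar plates pre-inoculated with each bacterium. Sterile 6 mm filter-paper discs were moistened with compound in DMSO at the stated per-disc amount. Plates were incubated at 37 °C, and the growth-inhibition zone diameter was read after 24 h. Each determination was run in triplicate, and the mean of three independent readings is reported.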

[2] = system: Staphylococcus aureus; assay: Antibacterial activity against Staphylococcus aureus NCIM 5021 at 200 ug/disk after 24 hrs by agar disk diffusion method; details: NCIM 5021, 24 h, read-out: IZ; how it was run: as §1
[3] = system: Bacillus subtilis; assay: Antibacterial activity against Bacillus subtilis NCIM 2063 at 100 ug/disk after 24 hrs by agar disk diffusion method; details: NCIM 2063, 24 h, read-out: IZ; how it was run: as §1
[4] = system: Bacillus subtilis; assay: Antibacterial activity against Bacillus subtilis NCIM 2063 at 200 ug/disk after 24 hrs by agar disk diffusion method; details: NCIM 2063, 24 h, read-out: IZ; how it was run: as §1
[5] = system: Klebsiella pneumoniae; assay: Antibacterial activity against Klebsiella pneumoniae NCIM 2957 at 100 ug/disk after 24 hrs by agar disk diffusion method; details: NCIM 2957, 24 h, read-out: IZ; how it was run: as §1
[6] = system: Klebsiella pneumoniae; assay: Antibacterial activity against Klebsiella pneumoniae NCIM 2957 at 200 ug/disk after 24 hrs by agar disk diffusion method; details: NCIM 2957, 24 h, read-out: IZ; how it was run: as §1
[7] = system: Proteus vulgaris; assay: Antibacterial activity against Proteus vulgaris NCIM 2027 at 100 ug/disk after 24 hrs by agar disk diffusion method; details: NCIM 2027, 24 h, read-out: IZ; how it was run: as §1
[8] = system: Proteus vulgaris; assay: Antibacterial activity against Proteus vulgaris NCIM 2027 at 200 ug/disk after 24 hrs by agar disk diffusion method; details: NCIM 2027, 24 h, read-out: IZ; how it was run: as §1
[9] = system: Fusarium solani; assay: Antifungal activity against Fusarium solani NCIM 1330 at 100 ug/disk after 48 hrs by agar disk diffusion method; details: NCIM 1330, 48 h, read-out: IZ
How it was run: (§2)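 Fungal disc diffusion on nutrient agar plates pre-inoculated with each fungus. 6 mm sterile paper discs carried the compound in DMSO at the stated amount per disc. Plates were held at 37 °C, and inhibition-zone diameter was measured after 48 h. Values are the mean of three independent triplicate readings.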

[10] = system: Fusarium solani; assay: Antifungal activity against Fusarium solani NCIM 1330 at 200 ug/disk after 48 hrs by agar disk diffusion method; details: NCIM 1330, 48 h, read-out: IZ; how it was run: as §2
[11] = system: Curvularia lunata; assay: Antifungal activity against Curvularia lunata NCIM 716 at 100 ug/disk after 48 hrs by agar disk diffusion method; details: NCIM 716, 48 h, read-out: IZ; how it was run: as §2
[12] = system: Curvularia lunata; assay: Antifungal activity against Curvularia lunata NCIM 716 at 200 ug/disk after 48 hrs by agar disk diffusion method; details: NCIM 716, 48 h, read-out: IZ; how it was run: as §2
[13] = system: Aspergillus niger; assay: Antifungal activity against Aspergillus niger NCIM 596 at 100 ug/disk after 48 hrs by agar disk diffusion method; details: NCIM 596, 48 h, read-out: IZ; how it was run: as §2
[14] = system: Aspergillus niger; assay: Antifungal activity against Aspergillus niger NCIM 596 at 200 ug/disk after 48 hrs by agar disk diffusion method; details: NCIM 596, 48 h, read-out: IZ; how it was run: as §2
[15] = system: Staphylococcus aureus; assay: Antibacterial activity against Staphylococcus aureus NCIM 5021 after 24 hrs by microdilution susceptibility method; details: NCIM 5021, 24 h
How it was run: (§3)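 MIC by microdilution susceptibility; compounds in DMSO, bacterial suspensions inoculated into wells. Incubation was at 36 °C for 24 h. MIC is the lowest compound concentration showing no turbidity. Chloramphenicol served as reference antibacterial.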

[16] = system: Bacillus subtilis; assay: Antibacterial activity against Bacillus subtilis NCIM 2063 after 24 hrs by microdilution susceptibility method; details: NCIM 2063, 24 h; how it was run: as §3
[17] = system: Klebsiella pneumoniae; assay: Antibacterial activity against Klebsiella pneumoniae NCIM 2957 after 24 hrs by microdilution susceptibility method; details: NCIM 2957, 24 h; how it was run: as §3
[18] = system: Proteus vulgaris; assay: Antibacterial activity against Proteus vulgaris NCIM 2027 after 24 hrs by microdilution susceptibility method; details: NCIM 2027, 24 h; how it was run: as §3
[19] = system: Fusarium solani; assay: Antifungal activity against Fusarium solani NCIM 1330 after 48 hrs by microdilution susceptibility method; details: NCIM 1330, 48 h
How it was run: (§4)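 Broth microdilution MIC; fungal suspensions were inoculated into wells containing compound dissolved in DMSO. Incubation was at 36 °C for 48 h. MIC was recorded as the lowest concentration with no turbidity. Ketoconazole was the reference antifungal.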

[20] = system: Curvularia lunata; assay: Antifungal activity against Curvularia lunata NCIM 716 after 48 hrs by microdilution susceptibility method; details: NCIM 716, 48 h; how it was run: as §4
[21] = system: Aspergillus niger; assay: Antifungal activity against Aspergillus niger NCIM 596 after 48 hrs by microdilution susceptibility method; details: NCIM 596, 48 h; how it was run: as §4
[22] = system: Radical scavenging activity; assay: Antioxidant activity assessed as DPPH free radical scavenging activity at 100 uM after 20 mins
How it was run: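 DPPH scavenging: compound solutions were added to DPPH in dioxane/ethanol and kept at ambient temperature for 20 min. Absorbance was read at 517 nm. The test–control difference was expressed as percent DPPH radical scavenging.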

[23] = Antioxidant activity assessed as nitric oxide production at 100 uM after 120 mins by Griess reagent method
How it was run: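 Nitric oxide assay with Griess read-out. At intervals, 0.5 ml of incubation solution was mixed with 0.5 ml Griess reagent (1% sulfanilamide, 0.1% N-naphthylethylenediamine dihydrochloride, 2% o-phosphoric acid in water). The control received an equal amount of solvent and was handled identically.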

| SMILES | zone of inhibition at 100 µg/disc [1] [mm] | zone of inhibition at 200 µg/disc [2] [mm] | zone of inhibition at 100 µg/disc [3] [mm] | zone of inhibition at 200 µg/disc [4] [mm] | zone of inhibition at 100 µg/disc [5] [mm] | zone of inhibition at 200 µg/disc [6] [mm] | zone of inhibition at 100 µg/disc [7] [mm] | zone of inhibition at 200 µg/disc [8] [mm] | zone of inhibition at 100 µg/disc [9] [mm] | zone of inhibition at 200 µg/disc [10] [mm] | zone of inhibition at 100 µg/disc [11] [mm] | zone of inhibition at 200 µg/disc [12] [mm] | zone of inhibition at 100 µg/disc [13] [mm] | zone of inhibition at 200 µg/disc [14] [mm] | MIC [15] [µg/mL] | MIC [16] [µg/mL] | MIC [17] [µg/mL] | MIC [18] [µg/mL] | MIC [19] [µg/mL] | MIC [20] [µg/mL] | further results |
| --- | --- | --- | --- | --- | --- | --- | --- | --- | --- | --- | --- | --- | --- | --- | --- | --- | --- | --- | --- | --- | --- |
| NC1=NN=C(N)C1C(CC(=O)c1ccc(Cl)cc1)C(=O)c1ccc(Cl)cc1 (centres undefined) | 31 | 33 | 28 | 32 | 28 | 30 | 25 | 28 | 33 | 37 | 34 | 36 | 32 | 33 | 100 (≈ 248 µM) | 100 (≈ 248 µM) | 100 (≈ 248 µM) | 100 (≈ 248 µM) | 200 (≈ 496 µM) | 200 (≈ 496 µM) | MIC [21]: 200 µg/mL (≈ 496 µM); inhibition [22]: 91.7%; inhibition [23]: 90.7% |
| N=C1ON=C(N)C1C(CS(=O)(=O)c1ccc(Cl)cc1)S(=O)(=O)c1ccc(Cl)cc1 (centres undefined) | 32 | 33 | 31 | 34 | 26 | 29 | 28 | 30 | 33 | 35 | 31 | 33 | 29 | 32 | 50 (≈ 105 µM) | 50 (≈ 105 µM) | 100 (≈ 210 µM) | 100 (≈ 210 µM) | 100 (≈ 210 µM) | 50 (≈ 105 µM) | MIC [21]: 50 µg/mL (≈ 105 µM); inhibition [22]: 94.5%; inhibition [23]: 95.4% |
| N=C1ON=C(N)C1C(CC(=O)c1ccc(Cl)cc1)C(=O)c1ccc(Cl)cc1 (centres undefined) | 29 | 32 | 28 | 30 | 25 | 27 | 25 | 26 | 33 | 35 | 32 | 34 | 26 | 28 | 50 (≈ 124 µM) | 50 (≈ 124 µM) | 100 (≈ 247 µM) | 200 (≈ 495 µM) | 100 (≈ 247 µM) | 100 (≈ 247 µM) | MIC [21]: 100 µg/mL (≈ 247 µM); inhibition [22]: 89.6%; inhibition [23]: 90.3% |
